Assay [1] deals with T1, Mu-type opioid receptor (Mus musculus, UniProt P42866). Kind of assay: Agonist activity at recombinant mouse mu opioid receptor expressed in CHO cell membrane assessed as [35]-GTPgammaS binding incubated for […] by scintillation counting method. A general note: GTPγS resists hydrolysis and so accumulates on activated G proteins.
The target of assay [2] is Mu-type opioid receptor (Mus musculus) (UniProt P42866). Put plainly: Agonist activity at recombinant mouse mu opioid receptor expressed in CHO cell membrane assessed as [35]-GTPgammaS binding incubated for […] by scintillation counting method relative to DAMGO.
Assay [3] can be described thus: Selectivity index, ratio of Ki for mouse kappa opioid receptor expressed in CHO cells to Ki for mouse mu opioid receptor expressed in CHO cells.
Assay [4] deals with Kappa-type opioid receptor (Mus musculus, UniProt P33534). Put plainly: Displacement of [3H]-[…] from mouse kappa opioid receptor expressed in CHO cells incubated for […] by competitive radioligand binding assay. Format: cell-based. On the technique in general: Displacement assays read how much labelled ligand stays bound in the presence of the test substance.
Assay [5] deals with T1, Mu-type opioid receptor. Put plainly: Displacement of [3H]-Naloxone from mouse mu opioid receptor expressed in CHO cells incubated for […] by competitive radioligand binding assay. The assay is classed as cell-based.
The test system of assay [6] is Mus musculus. Put plainly: Inhibition of morphine-induced antinociceptive activity in subcutaneously dosed Swiss Webster mouse assessed as decrease in latency to tail withdrawal administered 5 mins before morphine stimulation observed for 20 mins by warm water tail withdrawal assay. Format: functional. In a few lines: (§1)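 Male Swiss Webster mice, n ≥ 5, baseline latency 2–4 s. Test compound given s.c. 5 min before morphine 10 mg/kg. Tail immersion at 56 ± 0.1 °C 20 min after morphine, 10 s cutoff, %MPE per mouse.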

The subject of assay [7] is Mus musculus. Put plainly: Inhibition of morphine-induced antinociceptive activity in Swiss Webster mouse assessed as decrease in latency to tail withdrawal at 10 mg/kg, sc administered 5 mins before morphine stimulation observed for 20 mins by warm water tail withdrawal assay. The assay is classed as functional, organism-based. In outline: as §1
Assay [8] addresses Delta-type opioid receptor (Homo sapiens, UniProt P41143). Put plainly: Displacement of [3H]-[…] from human delta opioid receptor expressed in CHO cells incubated for […] by competitive radioligand binding assay. Format: cell-based.
The nature of assay [9]: Selectivity index, ratio of Ki for human delta opioid receptor expressed in CHO cells to Ki for mouse mu opioid receptor expressed in CHO cells.
For assay [10], the system named is Mus musculus. Put plainly: Antinociceptive activity in Swiss Webster mouse assessed as increase in latency to tail withdrawal at 10 mg/kg, sc observed for 20 mins by warm water tail withdrawal assay. Format: functional, organism-based. In outline:
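Male Swiss Webster mice, 25–30 g, n = 5 per group, baseline tail latency 2–4 s accepted. Compound given s.c. in saline or water. Tail immersed in 56 ± 0.1 °C water 20 min post-dose, 10 s cutoff. %MPE = [(test − control)/(10 − control)] × 100. Saline and morphine as controls.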

pEC50, pKi: −log10 of the molar value. Calls of active or inactive are those of the source.

20 molecules from ChEMBL document CHEMBL4321862, “Application of Bivalent Bioisostere Concept on Design and Discovery of Potent Opioid Receptor Modulators” (J Med Chem, 2019) can be followed below.

In general, pEC50 refers to −log10 of the EC50, conventionally taken in molar units. The term Emax denotes the size of the effect at its maximum, as opposed to the concentration needed. As usually defined, the pKi is −log10 of the Ki, conventionally taken in molar units. Read a low pKi as a high Ki.

On to `Cl.O=C(N[C@H]1CC[C@@]2(O)[C@H]3Cc4ccc(O)c5c4[C@@]2(CCN3CC2CC2)[C@H]1O5)c1cc2ccccc2o1`, for which, at Mu-type opioid receptor [1], the negative-log EC50 (pEC50) was 8.26. Further, the Emax in [2] was 34%. The entries for the “Ratio Ki” value in assay [3] and in assay [9] were 3.8 and 81.6, respectively. Moreover, the pKi was 8.78 in assay [4], 9.36 on Mu-type opioid receptor [5] and 7.44 in [8]. Further, in the assay with Mus musculus [6], the AD50 is 3.21 mg/kg. Moreover, in the assay with Mus musculus [7], the inhibition result is “Active”.
As for `Cl.O=C(N[C@@H]1CC[C@@]2(O)[C@H]3Cc4ccc(O)c5c4[C@@]2(CCN3CC2CC2)[C@H]1O5)c1cc2ccccc2o1`, the result in the assay on Mus musculus [10] was Active. For the same molecule, on Mu-type opioid receptor [1], the pEC50 was 9.41. For the same molecule, in assay [2], the Emax was 64.5%. Besides, the results for the “Ratio Ki” value in assay [3] and in assay [9] were 1.4 and 12.1, respectively. Further, the figures for the negative logarithm of the Ki (pKi) (in assay [4]; on Mu-type opioid receptor [5]; in [8]) were 9.64, 9.80 and 8.71, respectively.
`Cl.O=C(N[C@H]1CC[C@@]2(O)[C@H]3Cc4ccc(O)c5c4[C@@]2(CCN3CC2CC2)[C@H]1O5)c1cc2ccccc2s1`: on Mu-type opioid receptor [1], the negative logarithm of the EC50 (pEC50) is 8.40. The Emax in assay [2] came out at 22.9%. Also, the figures for the “Ratio Ki” value in assay [3] and in assay [9] were 4.5 and 53, respectively. Besides, the pKi was 8.92 in [4], 9.57 on Mu-type opioid receptor [5] and 7.84 in [8].
On to `Cl.O=C(N[C@@H]1CC[C@@]2(O)[C@H]3Cc4ccc(O)c5c4[C@@]2(CCN3CC2CC2)[C@H]1O5)c1ccc2ccoc2c1`, for which the result in the assay with Mus musculus [10] was Active. Besides, on Mu-type opioid receptor [1], the pEC50 was 9.23. Also, the Emax in assay [2] is 21.1%. For the same molecule, the “Ratio Ki” value in [3] amounted to 1.7; in assay [9] it was 68.1. Also, the pKi in assay [4] is 9.52; on Mu-type opioid receptor [5], 9.74; in [8], 7.91.
On to `Cl.O=C(N[C@@H]1CC[C@@]2(O)[C@H]3Cc4ccc(O)c5c4[C@@]2(CCN3CC2CC2)[C@H]1O5)c1cccc2occc12`, for which the pEC50 on Mu-type opioid receptor [1] is 9.23. For the same molecule, the Emax in [2] was determined as 23.6%. The “Ratio Ki” value in assay [3] came to 4.7; in assay [9] it was 415. In addition, the pKi in [4] was 9.10; at Mu-type opioid receptor [5], 9.77; in assay [8] it was 7.15. The AD50 with Mus musculus [6] amounted to 2.79 mg/kg. Besides, the inhibition result in the assay with Mus musculus [7] was “Active”.
As to `Cl.O=C(N[C@H]1CC[C@@]2(O)[C@H]3Cc4ccc(O)c5c4[C@@]2(CCN3CC2CC2)[C@H]1O5)c1coc2ccccc12`, on Mu-type opioid receptor [1], the pEC50 is 8.80. For the same molecule, the Emax in assay [2] turned out to be 18.7%. For the same molecule, the “Ratio Ki” value in assay [3] is on record as 12.5; in assay [9] it was 62.3. The pKi was 8.47 in assay [4], 9.57 at Mu-type opioid receptor [5] and 7.77 in [8]. Further, the AD50 in the assay on Mus musculus [6] came out at 2.51 mg/kg. The inhibition result in the assay on Mus musculus [7] is “Active”.
With `Cl.O=C(N[C@@H]1CC[C@@]2(O)[C@H]3Cc4ccc(O)c5c4[C@@]2(CCN3CC2CC2)[C@H]1O5)c1cccc2ccsc12`, the pEC50 at Mu-type opioid receptor [1] is 8.53. Further, the “Ratio Ki” value amounted to 8.5 in [3] and 204.9 in assay [9]. Besides, the pKi in assay [4] was 8.79; on Mu-type opioid receptor [5], 9.72; in assay [8], 7.41.
Turning to `O=C(N[C@H]1CC[C@@]2(O)[C@H]3Cc4ccc(O)c5c4[C@@]2(CCN3CC2CC2)[C@H]1O5)c1cccc2ccoc12`, in assay [2], the Emax is 12.9%. Besides, in assay [4], the pKi is 8.29.
As to `Cl.O=C(N[C@H]1CC[C@@]2(O)[C@H]3Cc4ccc(O)c5c4[C@@]2(CCN3CC2CC2)[C@H]1O5)c1cccc2sccc12`, the pEC50 on Mu-type opioid receptor [1] is 8.98. Moreover, the Emax in assay [2] came out at 16.1%. Moreover, the figures for the “Ratio Ki” value in assay [3] and in assay [9] were 9 and 26.3, respectively. In addition, the pKi in assay [4] is 8.63; on Mu-type opioid receptor [5], 9.59; in assay [8], 8.16.
Take `Cl.O=C(N[C@@H]1CC[C@@]2(O)[C@H]3Cc4ccc(O)c5c4[C@@]2(CCN3CC2CC2)[C@H]1O5)c1cccc2sccc12`: the pEC50 on Mu-type opioid receptor [1] was 9.49. Moreover, in assay [2], the Emax was 23.1%. The “Ratio Ki” value in assay [3] is reported as 4.7; in assay [9] it was 150.3. In addition, the pKi in [4] is 9.12; on Mu-type opioid receptor [5], 9.80; in assay [8], 7.62.
As to `Cl.O=C(N[C@H]1CC[C@@]2(O)[C@H]3Cc4ccc(O)c5c4[C@@]2(CCN3CC2CC2)[C@H]1O5)c1ccc2ccsc2c1`, the pEC50 at Mu-type opioid receptor [1] was 8.52. The Emax in [2] came out at 18.1%. In addition, the “Ratio Ki” value in assay [3] was 13.3; in assay [9], 79.6. Besides, the results for the pKi (in assay [4]; at Mu-type opioid receptor [5]; in assay [8]) were 8.43, 9.55 and 7.65, respectively.
For the molecule `Cl.O=C(N[C@@H]1CC[C@@]2(O)[C@H]3Cc4ccc(O)c5c4[C@@]2(CCN3CC2CC2)[C@H]1O5)c1csc2ccccc12`, the pEC50 at Mu-type opioid receptor [1] is 9.43. In assay [2], the Emax was determined as 29.9%. Besides, the results for the “Ratio Ki” value in assay [3] and in assay [9] were 3.4 and 133.21, respectively. Further, the negative logarithm of the Ki (pKi) is 9.32 in assay [4], 9.85 on Mu-type opioid receptor [5] and 7.73 in assay [8].
For `Cl.O=C(N[C@@H]1CC[C@@]2(O)[C@H]3Cc4ccc(O)c5c4[C@@]2(CCN3CC2CC2)[C@H]1O5)c1coc2ccccc12`, the pEC50 on Mu-type opioid receptor [1] was 9.33. Also, the Emax in assay [2] amounted to 43.2%. Moreover, the “Ratio Ki” value was determined as 2.3 in assay [3] and 79.2 in assay [9]. The results for the pKi (in assay [4]; at Mu-type opioid receptor [5]; in assay [8]) were 9.52, 9.89 and 7.99, respectively.
In the case of `Cl.O=C(N[C@H]1CC[C@@]2(O)[C@H]3Cc4ccc(O)c5c4[C@@]2(CCN3CC2CC2)[C@H]1O5)c1csc2ccccc12`, at Mu-type opioid receptor [1], the pEC50 was 8.73. Besides, the Emax in assay [2] amounted to 14.3%. In addition, the entries for the “Ratio Ki” value in [3] and in assay [9] were 11.9 and 45.4, respectively. Also, the pKi in assay [4] is 8.62; on Mu-type opioid receptor [5] it was 9.70; in assay [8], 8.04.
Take `Cl.O=C(N[C@H]1CC[C@@]2(O)[C@H]3Cc4ccc(O)c5c4[C@@]2(CCN3CC2CC2)[C@H]1O5)c1ccc2ccoc2c1`: the pEC50 on Mu-type opioid receptor [1] is 8.65. Also, in [2], the Emax stood at 30.5%. Further, the “Ratio Ki” value is 5.7 in [3] and 105.8 in assay [9]. The pKi in assay [4] was 8.78; at Mu-type opioid receptor [5], 9.54; in assay [8], 7.51.
`Cl.O=C(N[C@@H]1CC[C@@]2(O)[C@H]3Cc4ccc(O)c5c4[C@@]2(CCN3CC2CC2)[C@H]1O5)c1ccc2ccsc2c1`: in the assay on Mus musculus [10], the result was Active. Further, the pEC50 on Mu-type opioid receptor [1] is 9.68. Further, the Emax in [2] is 58.7%. Besides, the “Ratio Ki” value in assay [3] was 1.3; in assay [9] it was 13.6. The pKi in assay [4] is 9.70; on Mu-type opioid receptor [5], 9.82; in assay [8], 8.69.
Turning to `Cl.O=C(N[C@H]1CC[C@@]2(O)[C@H]3Cc4ccc(O)c5c4[C@@]2(CCN3CC2CC2)[C@H]1O5)c1ccc2sccc2c1`, at Mu-type opioid receptor [1], the pEC50 is 8.61. Further, the Emax in assay [2] is 18.9%. In addition, the “Ratio Ki” value was found to be 5.6 in [3] and 30.4 in assay [9]. For the same molecule, the values for the pKi (in [4]; on Mu-type opioid receptor [5]; in assay [8]) were 8.66, 9.41 and 7.93, respectively.
With `Cl.O=C(N[C@@H]1CC[C@@]2(O)[C@H]3Cc4ccc(O)c5c4[C@@]2(CCN3CC2CC2)[C@H]1O5)c1ccc2occc2c1`, the outcome in the assay with Mus musculus [10] was Active. Also, on Mu-type opioid receptor [1], the pEC50 is 9.39. In addition, in assay [2], the Emax was found to be 52.2%. Also, the “Ratio Ki” value in assay [3] was 1.4; in assay [9] it was 35.4. The values for the pKi (in [4]; on Mu-type opioid receptor [5]; in assay [8]) were 9.68, 9.82 and 8.27, respectively.
Regarding `Cl.O=C(N[C@@H]1CC[C@@]2(O)[C@H]3Cc4ccc(O)c5c4[C@@]2(CCN3CC2CC2)[C@H]1O5)c1ccc2sccc2c1`, the outcome in the assay on Mus musculus [10] was Active. Also, on Mu-type opioid receptor [1], the pEC50 is 9.72. Besides, the Emax in assay [2] turned out to be 75.4%. In addition, the “Ratio Ki” value in assay [3] is 1.5; in assay [9] it was 9.7. Also, the pKi in [4] is 9.68; at Mu-type opioid receptor [5], 9.85; in assay [8], 8.87.
As for `Cl.O=C(N[C@H]1CC[C@@]2(O)[C@H]3Cc4ccc(O)c5c4[C@@]2(CCN3CC2CC2)[C@H]1O5)c1ccc2occc2c1`, the pEC50 on Mu-type opioid receptor [1] was 8.43. In addition, the Emax in assay [2] was determined as 17.7%. Besides, the “Ratio Ki” value in assay [3] is 12.1; in assay [9], 82.9. Moreover, the pKi was 8.37 in assay [4], 9.46 at Mu-type opioid receptor [5] and 7.54 in assay [8]. Further, the AD50 in the assay with Mus musculus [6] was 2.03 mg/kg. Moreover, the inhibition entry in the assay on Mus musculus [7] was “Active”.
